Experimental data: ChEMBL document CHEMBL1944502, “Efficient synthesis and anti-enteroviral activity of 9-arylpurines” (Eur J Med Chem, 2012)

Columns and labels:
[1] = Antiviral activity against Coxsackievirus B3 Nancy infected in african green monkey Vero cells assessed as inhibition of virus-induced cell death after 3 days by spectrophotometry based MTS/PMS assay; assay type: functional, Coxsackievirus B3 (strain Nancy); conditions: Enterovirus B, 72 h
In short: (§1)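 Infected cells in 96-well plates received serial compound dilutions plus 100 CCID50 of virus. They were incubated 3 days, until full CPE appeared in untreated virus controls, at 37 °C (35 °C for rhinovirus 14). Viability was read by MTS/PMS at OD 498 nm and converted to % of controls. EC50 was obtained by linear interpolation. Runs were at least triplicate, with microscopic confirmation.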

[2] = Cytotoxicity against African green monkey Vero cells after 3 days by spectrophotometry based MTS/PMS assay; assay type: cell-based; conditions: chlorocebus sabaeus
In short: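 Uninfected Vero cultures were handled as in the antiviral set-up: serial compound dilutions for 3 days. Overall metabolism was read by MTS/PMS, and raw values were converted to % of controls. CC50 (50% inhibition of cell metabolism) was obtained by linear interpolation. Each experiment was repeated at least three times.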

Vero [3] = assay: Cytotoxicity against Coxsackievirus B3 Nancy infected African green monkey Vero cells assessed as change in cell morphology at EC50 after 3 days by microscopic analysis; assay type: cell-based; conditions: chlorocebus sabaeus, 72 h
In short: (§2)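 Infected, compound-treated wells were inspected microscopically after the 3-day antiviral incubation. The check looked for virus-induced CPE and for compound-induced alteration of cell morphology, compared with uninfected, untreated control cells.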

Poliovirus 1 = assay: Antiviral activity against Poliovirus type 1 Sabin infected in BGM cells assessed as inhibition of virus-induced cell death after 3 days by spectrophotometry based MTS/PMS assay; assay type: functional; conditions: Enterovirus C, 72 h
[4] = Antiviral activity against Enterovirus 71 BRCR infected in human RD cells assessed as inhibition of virus-induced cell death after 3 days by spectrophotometry based MTS/PMS assay; assay type: functional, Human enterovirus 71 (strain BRCR); conditions: Enterovirus A, 72 h; in short: as §1
[5] = Antiviral activity against Echovirus 11 Gregory infected in BGM cells assessed as inhibition of virus-induced cell death after 3 days by spectrophotometry based MTS/PMS assay; assay type: functional, Echovirus 11 (strain Gregory); conditions: Enterovirus B, 72 h; in short: as §1
Coxsackievirus B4 = assay: Antiviral activity against Coxsackievirus B4 E2 Edwards infected in african green monkey Vero cells assessed as inhibition of virus-induced cytopathogenicity after 3 days by spectrophotometry based MTS/PMS assay; assay type: functional, organism-based; conditions: Enterovirus B, 72 h; in short: as §1
rhinovirus B14 = assay: Antiviral activity against Human rhinovirus 14 infected in human HeLa cells assessed as inhibition of virus-induced cytopathogenicity after 3 days by spectrophotometry based MTS/PMS assay; assay type: functional, organism-based; conditions: Rhinovirus B, 72 h; in short: as §1
[6] = Antiviral activity against drug-resistant Coxsackievirus B3 Nancy infected in african green monkey Vero cells assessed as inhibition of virus-induced cell death after 3 days by spectrophotometry based MTS/PMS assay; assay type: functional, Coxsackievirus B3 (strain Nancy); conditions: Enterovirus B, 72 h
Vero [7] = assay: Cytotoxicity against Coxsackievirus B4 E2 Edwards infected african green monkey Vero cells assessed as change in cell morphology at EC50 after 3 days by microscopic analysis; assay type: cell-based; conditions: chlorocebus sabaeus, 72 h; in short: as §2
[8] = Cytotoxicity against Echovirus 11 Gregory infected BGM cells assessed as change in cell morphology at EC50 after 3 days by microscopic analysis; assay type: cell-based; conditions: chlorocebus aethiops, 72 h; in short: as §2

## Cc1nc(Cl)c2ncn(-c3cccc(N4CCOC4=O)c3)c2n1
[1]
  EC50: 10.6 µM
  EC90: 15.6 µM
[2]
  CC50 at 72 h: > 200 µM
Vero [3]
  Activity: Non-toxic

## CCN(CC)c1cccc(-n2cnc3c(Cl)ncnc32)c1
[1]
  EC50: 15 µM
  EC90: 23 µM
[2]
  CC50 at 72 h: > 100 µM
Vero [3]
  Activity: Non-toxic

## CCN(CC)c1cccc(-n2cnc3c(Cl)nc(C)nc32)c1
[1]
  EC50: 10 µM
  EC90: 15 µM
[2]
  CC50 at 72 h: > 100 µM
Vero [3]
  Activity: Non-toxic

## CN(C)c1cccc(-n2cnc3c(Cl)ncnc32)c1
[1]
  EC50: 3.8 µM
  EC90: 5 µM
[2]
  CC50 at 72 h: > 100 µM
Poliovirus 1
  EC50: > 100 µM
[4]
  EC50: > 100 µM
[5]
  EC50: 12.5 µM
Coxsackievirus B4
  EC50: 6.9 µM
Rhinovirus B14
  EC50: > 100 µM
[6]
  EC50: > 100 µM
Vero [3]
  Activity: Non-toxic
Vero [7]
  Activity: Non-toxic

## Cc1nc(Cl)c2ncn(-c3cccc(N(C)C)c3)c2n1
[1]
  EC50: 12 µM
  EC90: 28 µM
[2]
  CC50 at 72 h: > 100 µM
Vero [3]
  Activity: Non-toxic

## CN(C)c1ccc(-n2cnc3c(Cl)ncnc32)cc1
[1]
  EC50: 6.3 µM
[2]
  CC50 at 72 h: > 100 µM
Vero [3]
  Activity: Non-toxic

## Cc1nc(Cl)c2ncn(-c3ccc(N(C)C)cc3)c2n1
[1]
  EC50: 11 µM
[2]
  CC50 at 72 h: > 100 µM
Vero [3]
  Activity: Non-toxic

## CN(C)c1cccc(-n2c(=O)[nH]c3c(Cl)ncnc32)c1
[1]
  EC50: 16 µM
  EC90: 26 µM
[2]
  CC50 at 72 h: > 100 µM
Vero [3]
  Activity: Non-toxic

## Cc1nc(Cl)c2[nH]c(=O)n(-c3cccc(N(C)C)c3)c2n1
[1]
  EC50: 10 µM
  EC90: 15 µM
[2]
  CC50 at 72 h: > 100 µM
Vero [3]
  Activity: Non-toxic

## Cc1nc(Cl)c2c(n1)n(-c1cccc(N(C)C)c1)c(=O)n2C
[1]
  EC50: 11.3 µM
  EC90: 18.2 µM
[2]
  CC50 at 72 h: > 200 µM
Vero [3]
  Activity: Non-toxic

## CCOC(=O)Oc1nc2c(Cl)nc(C)nc2n1-c1cccc(N(C)C)c1
[1]
  EC50: 12.6 µM
  EC90: 19.9 µM
[2]
  CC50 at 72 h: 131 µM
Vero [3]
  Activity: Non-toxic

## Cc1nc(Cl)c2nc(OC(=O)Oc3ccccc3)n(-c3cccc(N(C)C)c3)c2n1
[1]
  EC50: 13.6 µM
  EC90: 14.8 µM
[2]
  CC50 at 72 h: 75.9 µM

## CC(=O)Nc1cccc(-n2cnc3c(Cl)ncnc32)c1
[1]
  EC50: 18.5 µM
  EC90: 24.2 µM
[2]
  CC50 at 72 h: > 174 µM
Poliovirus 1
  EC50: > 174 µM
[4]
  EC50: > 174 µM
[5]
  EC50: 20.8 µM
[8]
  Activity: Non-toxic
Coxsackievirus B4
  EC50: 12.1 µM
Rhinovirus B14
  EC50: > 100 µM
[6]
  EC50: > 50 µM
Vero [7]
  Activity: Non-toxic

## CC(=O)Nc1cccc(-n2cnc3c(Cl)nc(C)nc32)c1
[1]
  EC50: 11.8 µM
  EC90: 17.5 µM
[2]
  CC50 at 72 h: > 200 µM
Vero [3]
  Activity: Non-toxic

## CC(=O)N(C)c1cccc(-n2cnc3c(Cl)ncnc32)c1
[1]
  EC50: 7.8 µM
[2]
  CC50 at 72 h: > 100 µM
Vero [3]
  Activity: Non-toxic

## CC(=O)N(C)c1cccc(-n2cnc3c(Cl)nc(C)nc32)c1
[1]
  EC50: 6.1 µM
  EC90: 8.3 µM
[2]
  CC50 at 72 h: 307 µM
Poliovirus 1
  EC50: > 158 µM
[4]
  EC50: > 158 µM
[5]
  EC50: 20 µM
[8]
  Activity: Non-toxic
Coxsackievirus B4
  EC50: 13 µM
Rhinovirus B14
  EC50: > 100 µM
[6]
  EC50: > 50 µM
Vero [3]
  Activity: Non-toxic
Vero [7]
  Activity: Non-toxic

## CCN(C(C)=O)c1cccc(-n2cnc3c(Cl)nc(C)nc32)c1
[1]
  EC50: 6.1 µM
  EC90: 10.9 µM
[2]
  CC50 at 72 h: > 200 µM
Vero [3]
  Activity: Non-toxic

## CC(=O)N(CC1CC1)c1cccc(-n2cnc3c(Cl)nc(C)nc32)c1
[1]
  EC50: 34.5 µM
  EC90: 52.3 µM
[2]
  CC50 at 72 h: > 200 µM
Vero [3]
  Activity: Non-toxic

## O=C1OCCN1c1cccc(-n2cnc3c(Cl)ncnc32)c1
[1]
  EC50: 33.7 µM
  EC90: 47.5 µM
[2]
  CC50 at 72 h: > 200 µM
Vero [3]
  Activity: Non-toxic

## O=C1OCCN1c1cccc(-n2c(=O)[nH]c3c(Cl)ncnc32)c1
[1]
  EC50: 8.9 µM
  EC90: 15.3 µM
[2]
  CC50 at 72 h: > 200 µM
Poliovirus 1
  EC50: > 151 µM
[4]
  EC50: > 151 µM
[5]
  EC50: 86.9 µM
Coxsackievirus B4
  EC50: 24.1 µM
Rhinovirus B14
  EC50: > 100 µM
Vero [3]
  Activity: Non-toxic
Vero [7]
  Activity: Non-toxic

## Cc1nc(Cl)c2[nH]c(=O)n(-c3cccc(N4CCOC4=O)c3)c2n1
[1]
  EC50: 25.4 µM
  EC90: 33.5 µM
[2]
  CC50 at 72 h: > 200 µM
Vero [3]
  Activity: Non-toxic

## CCOc1ncnc2c1ncn2-c1cccc(NCCO)c1
[1]
  EC50: > 200 µM
  EC90: > 200 µM
[2]
  CC50 at 72 h: > 200 µM

## Cc1nc(Cl)c2ncn(-c3cccc(C(C)(C)O)c3)c2n1
[2]
  CC50 at 72 h: > 100 µM
Vero [3]
  Activity: Non-toxic

## CC(=O)c1cccc(-n2cnc3c(Cl)ncnc32)c1
[2]
  CC50 at 72 h: > 100 µM
Poliovirus 1
  EC50: > 100 µM
[5]
  EC50: 21.6 µM
Coxsackievirus B4
  EC50: 28.8 µM
Rhinovirus B14
  EC50: > 100 µM
[6]
  EC50: > 100 µM
Vero [3]
  Activity: Non-toxic
Vero [7]
  Activity: Non-toxic

## CC(=O)c1cccc(-n2c(=O)[nH]c3c(Cl)nc(C)nc32)c1
[2]
  CC50 at 72 h: > 100 µM
Vero [3]
  Activity: Non-toxic

## Fc1cccc(F)c1[C@@H]1SCc2nc3cc(C(F)(F)F)ccc3n21
[2]
  CC50 at 72 h: > 100 µM
Vero [3]
  Activity: Non-toxic

## CC(C)S(=O)(=O)n1c(N)nc2ccc(/C(=N/O)c3ccccc3)cc21 [ENVIROXIME]
[2]
  CC50 at 72 h: > 100 µM
[6]
  EC50: 1.3 µM
Vero [3]
  Activity: Non-toxic
